Data on 17 compounds can be found in ChEMBL document CHEMBL1153417, “5,7,8-Trimethyl-benzopyran and 5,7,8-trimethyl-1,4-benzoxazine aminoamide derivatives as novel antiarrhythmics against ischemia-reperfusion injury” (J Med Chem, 2009).

The species named for data set [1] is Oryctolagus cuniculus. As to the kind of experiment: Electrophysiological effect in New Zealand rabbit right ventricular papillary muscle assessed as resting membrane potential at 20 um at 1 Hz stimulation frequency. The format is functional, tissue-based. Conditions: Muscle tissue. The method, boiled down: (§1)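 Right ventricular papillary muscle tips were superfused at 37 °C with bicarbonate solution (pH 7.35-7.40, 95% O2/5% CO2). They were paced at 1 Hz (1000 ms cycle length) with 1 ms constant-current pulses through a bipolar platinum electrode. Transmembrane potentials were recorded by conventional microelectrodes, and RP, CT, APA, Vmax, APD50 and APD90 were measured automatically.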

Data set [2] in a line: Electrophysiological effect in New Zealand rabbit right ventricular papillary muscle assessed as maximal rate of depolarization at 20 uM at 1 Hz stimulation frequency. The format is functional, Oryctolagus cuniculus, Muscle tissue. The method, boiled down: as §1
Data set [3] in a line: Electrophysiological effect in New Zealand rabbit right ventricular papillary muscle assessed as action potential duration measured at 50% repolarization at 20 uM at 1 Hz stimulation frequency. The format is functional, Oryctolagus cuniculus, Muscle tissue. The method, boiled down:
as §1

Data set [4] is described as follows: Electrophysiological effect in New Zealand rabbit right ventricular papillary muscle assessed as action potential amplitude at 20 uM at 1 Hz stimulation frequency. It counts as functional, Oryctolagus cuniculus, Muscle tissue. Put shortly: as §1
Data set [5] in a line: Electrophysiological effect in New Zealand rabbit right ventricular papillary muscle assessed as action potential duration measured at 90% repolarization at 20 uM at 1 Hz stimulation frequency. The format is functional, Oryctolagus cuniculus, Muscle tissue. The method, boiled down: as §1
Data set [6] has as its system Heart. Put plainly: Antiarrhythmic activity in ischemia-reperfusion injury exposed Wistar rat heart assessed as premature ventricular beats at 30 uM relative to untreated control. It counts as functional. The method, boiled down: (§2)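 Rat hearts were taken under pentobarbital (30-40 mg per animal) after iv heparin. They were perfused by Langendorff at 90 cm H2O with oxygenated KHB buffer (pH 7.2, 11 mmol l-1 glucose) at 37 °C. After 20 min equilibration came 15 min ischemia (glucose-free KHB with 10 mM Tris-HCl, N2-equilibrated), then 60 min reperfusion. Compound was present for the last 5 min of ischemia and through reperfusion; n = 3-5.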

For data set [7], the system named is Heart. Put plainly: Antiarrhythmic activity in ischemia-reperfusion injury exposed Wistar rat heart assessed as premature ventricular beats at 100 uM relative to untreated control. The format is functional. Put shortly:
as §2

Data set [8] deals with Heart. Put plainly: Antioxidant activity in ischemia-reperfusion injury exposed Wistar rat heart assessed as reduction of malondialdehyde level at 2 uM by thiobarbituric acid test relative to control. It counts as functional. On the set-up: scale not given: the % may be the effect or the level left. The method, boiled down:
as §2

The test system of data set [9] is Heart. As to the kind of experiment: Antiarrhythmic activity in ischemia-reperfusion injury exposed Wistar rat heart assessed as arrhythmia score at 1 uM. It counts as functional. The method, boiled down:
as §2

Data set [10] has as its system Heart. As to the kind of experiment: Antioxidant activity in ischemia-reperfusion injury exposed Wistar rat heart assessed as malondialdehyde level per gram of wet tissue at 1 uM by thiobarbituric acid test. The format is functional. The method, boiled down: as §2
The subject of data set [11] is Heart. Put plainly: Antiarrhythmic activity in ischemia-reperfusion injury exposed Wistar rat heart assessed as premature ventricular beats at 1 uM relative to untreated control. It counts as functional. The method, boiled down:
as §2

The species named for data set [12] is Oryctolagus cuniculus. Put plainly: Electrophysiological effect in New Zealand rabbit right ventricular papillary muscle assessed as resting membrane potential at 5 uM at 1 Hz stimulation frequency. It counts as functional, tissue-based. Conditions: Muscle tissue. The method, boiled down: as §1
Data set [13] is described as follows: Electrophysiological effect in New Zealand rabbit right ventricular papillary muscle assessed as action potential duration measured at 90% repolarization at 5 uM at 1 Hz stimulation frequency. The format is functional, Oryctolagus cuniculus, Muscle tissue. The method, boiled down: as §1
Data set [14] is described as follows: Electrophysiological effect in New Zealand rabbit right ventricular papillary muscle assessed as action potential amplitude at 5 uM at 1 Hz stimulation frequency. The format is functional, Oryctolagus cuniculus, Muscle tissue. Put shortly: as §1
Data set [15] in a line: Electrophysiological effect in New Zealand rabbit right ventricular papillary muscle assessed as action potential duration measured at 50% repolarization at 5 uM at 1 Hz stimulation frequency. It counts as functional, Oryctolagus cuniculus, Muscle tissue. The method, boiled down:
as §1

Data set [16] in a line: Electrophysiological effect in New Zealand rabbit right ventricular papillary muscle assessed as maximal rate of depolarization at 5 uM at 1 Hz stimulation frequency. It counts as functional, Oryctolagus cuniculus, Muscle tissue. Put shortly:
as §1

The species named for data set [17] is Oryctolagus cuniculus. As to the kind of experiment: Electrophysiological effect in New Zealand rabbit right ventricular papillary muscle assessed as increase in conduction time at 5 uM at 1 Hz stimulation frequency. Conditions: Muscle tissue. The format is functional, tissue-based. The method, boiled down: as §1
In data set [18] the test system is Heart. As to the kind of experiment: Toxicity in ischemia-reperfusion injury exposed Wistar rat heart assessed as induction of ventricular tachycardia at 1 uM. It counts as tissue-based. The method, boiled down: as §2
Data set [19] relates to Heart. Put plainly: Antioxidant activity in ischemia-reperfusion injury exposed Wistar rat heart assessed as reduction of malondialdehyde level at 1 uM by thiobarbituric acid test relative to control. The format is functional. On the set-up: scale not given: the % may be the effect or the level left. The method, boiled down:
as §2

The subject of data set [20] is Heart. Put plainly: Toxicity in ischemia-reperfusion injury exposed Wistar rat heart assessed as induction of ventricular fibrillation at 1 uM. The format is tissue-based. The method, boiled down:
as §2

Activity calls are given as the source filed them. The calls are words filed in the database; no cut-off is given here.

On to `Cc1cccc(C)c1OCC(C)N` (configuration not stated) [MEXILETINE], for which the Activity in the data set filed under Oryctolagus cuniculus [1] is -85.7 mV; in data set [2] it was 190.3 V/s; in data set [3], 141 ms; in data set [4], 105.9 mV; in data set [5] it was 180.9 ms.

On to `CCCCCCC1(C)CC(NC(=O)CN(CC)CC)c2c(C)c(O)c(C)c(C)c2O1` (configuration not stated), for which the Activity in the data set with Heart [6] was determined as 10%; in the data set on Heart [7], 9%.

Regarding `CCN(CC)CC(=O)NC1CC(c2ccccc2)Oc2c(C)c(C)c(O)c(C)c21` (configuration not stated), the Activity with Heart [8] came out at 45%; with Heart [9] it was 3.6; in the data set with Heart [10], 129 ng/g; in the data set with Heart [11], 4.3%.

For `CCN(CC)CC(=O)Nc1c(C)cccc1C` [LIDOCAINE], the results for the Activity in the data set on Heart [9], with Heart [10] and in the data set with Heart [11] were 1, 160 ng/g and 3.1%, respectively.

Take `CCN(CC)CC(=O)N1CC(c2ccccc2)Oc2c(C)c(C)c(OC)c(C)c21` (configuration not stated): the Activity in the data set with Heart [9] amounted to 1; in the data set on Heart [10], 136 ng/g; with Heart [11], 2.8%.

Turning to `CCN(CC)CC(=O)N1C[C@@H](c2ccccc2)Oc2c(C)c(C)c(Cl)c(C)c21`, the Activity with Heart [9] was 1; with Heart [10], 153 ng/g; in the data set with Heart [11], 0.8%.

For `CCN(CC)CC(=O)N1CCOc2c(C)c(C)c(Cl)c(C)c21`, the Activity with Heart [8] stood at 29%; in the data set on Heart [9], 1; with Heart [10], 163 ng/g; in the data set with Heart [11], 3.9%.

For `CCN(CC)CC(=O)N1CC(c2ccccc2)Oc2c(C)c(C)c(Cl)c(C)c21` (configuration not stated), the Activity in the data set on Heart [9] was 1; in the data set on Heart [10], 118 ng/g; with Heart [11], 1%.

Consider `CC(C)NCC(O)c1ccc(NS(C)(=O)=O)cc1` (configuration not stated) [SOTALOL], for which the Activity was -85.9 mV in the data set listed under Oryctolagus cuniculus [1]; 202.4 V/s in data set [2]; 219.9 ms in data set [3]; 109.5 mV in data set [4]; 275 ms in data set [5].

With `CCN(CC)CC(=O)N1CC(C)(C)Oc2c(C)c(C)c(Cl)c(C)c21`, the Activity with Heart [9] was 5.7; in the data set filed under Oryctolagus cuniculus [12], -85.3 mV; in data set [13] it was 214.4 ms; in data set [14], 116.2 mV; in the data set with Heart [10], 143 ng/g; in data set [15] it was 171.6 ms. For the same compound, the figures for the Activity (in [16]; in the data set on Heart [11]) were 188.4 V/s and 2.1%, respectively.

On to `CCN(CC)CC(=O)N1CC(c2ccccc2)Oc2c(C)c(C)cc(C)c21` (configuration not stated), for which the Activity in the data set on Heart [8] is 48%; in the data set on Heart [9], 1; in the data set listed under Oryctolagus cuniculus [12], -82.7 mV; in data set [13] it was 210.9 ms; in data set [14], 115.1 mV; with Heart [10], 120 ng/g. In addition, the figures for the Activity (in data set [15]; in data set [16]; in the data set on Heart [11]) were 175.6 ms, 174.5 V/s and 0.5%, respectively. The result in the data set listed under Oryctolagus cuniculus [17] was Active.

Turning to `CCN(CC)CC(=O)N1CC(C)(C)Oc2c(C)c(C)cc(C)c21`, the Activity in the data set on Heart [9] is 5.1; in the data set listed under Oryctolagus cuniculus [12], -85.9 mV; in data set [13], 179.5 ms; in [14], 108.4 mV; in the data set with Heart [10], 160 ng/g; in [15], 147.1 ms. For the same compound, the Activity in [16] was 175.4 V/s; with Heart [11], 1.6%. For the same compound, the result in the data set listed under Oryctolagus cuniculus [17] was Active.

Turning to `CCN(CC)CC(=O)N1CCOc2c(C)c(C)cc(C)c21`, the Activity in the data set on Heart [8] was 34%; in the data set on Heart [9], 1.3; in the data set listed under Oryctolagus cuniculus [12] it was -85.8 mV; in data set [13] it was 236.8 ms; in [14], 111.9 mV; in the data set with Heart [10] it was 152 ng/g. For the same compound, the Activity in [15] amounted to 192.3 ms; in data set [16] it was 200.2 V/s; with Heart [11], 3.4%.

For `CCOC(=O)C1(C)CN(C(=O)CN(CC)CC)c2c(C)c(Cl)c(C)c(C)c2O1` (configuration not stated), the Activity was -81.5 mV in the data set filed under Oryctolagus cuniculus [12]; 159.5 ms in data set [13]; 105.1 mV in [14]; 107.7 ms in data set [15]; 184.7 V/s in data set [16]. For the same compound, the outcome in the data set listed under Oryctolagus cuniculus [17] was Active.

Take `CCN(CC)CC(=O)N1C[C@H](c2ccccc2)Oc2c(C)c(C)c(Cl)c(C)c21`: the Activity result in the data set with Heart [18] is “Toxic”; in the data set on Heart [9] it was 4.3; with Heart [19], 50%; in the data set with Heart [10], 106 ng/g; with Heart [11] it was 1.5%; in the data set on Heart [20], “Toxic”.

For the compound `CCN(CC)CC(=O)NC1CC(C)(C)Oc2c(C)c(C)c(O)c(C)c21` (configuration not stated), the Activity in the data set with Heart [6] is 9%; in the data set with Heart [7], 8%.

On to `CCOC(=O)C1(C)CN(C(=O)CN(CC)CC)c2c(C)cc(C)c(C)c2O1` (configuration not stated), for which the Activity was 61% in the data set on Heart [8]; 1 with Heart [9]; -86.6 mV in the data set filed under Oryctolagus cuniculus [12]; 201.2 ms in [13]; 110.9 mV in [14]; 88.6 ng/g with Heart [10]. The Activity in data set [15] was 161.7 ms; in data set [16], 171.9 V/s; in the data set on Heart [11], 3%. Also, in the data set listed under Oryctolagus cuniculus [17], the outcome was Active.
